Measurements: publication PMC7498667 (Neoplasia (New York, N.Y.), 2020)

How the values were obtained:
AR protein = assay type: cell-based, human; settings: MDA-MB-453 cells, combination with ARD-61 for 24 h
[1] = Animal weight and signs of toxicity in efficacy experiment; assay type: in vivo; settings: entire efficacy experiment, MDA-MB-453 xenograft mice
Method in brief: (§1)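 Male CB.17 SCID mice were implanted s.c. with 5 × 10^6 MDA-MB-453 cells in 5 mg/ml Matrigel. At a mean tumour volume of 100 mm3, mice were randomised by tumour size. Test compound or vehicle (20% PEG400 + 6% Cremophor EL + 74% PBS) was given i.p. daily. Tumours and body weights were measured twice weekly, with volume = length × width²/2. Data are mean ± SEM, n=8.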

metastatic AR+, TNBCs = settings: phase 2, metastatic AR+ TNBC; cited from earlier work
[2] = tested on: 5 AR+ breast cancer cell lines; experiment: Cell growth inhibition, WST-8 assay, statements for the whole panel; assay type: cell-based, human; settings: concentrations up to 10 µM, 5 AR+ cell lines
[3] = tested on: MDA-MB-453 xenograft tumor; experiment: Antitumor efficacy in MDA-MB-453 xenograft tumor model; assay type: in vivo, mice; settings: enzalutamide 50 mg/kg IP dose
Method in brief: as §1

[4] = tested on: caspase-8, −9, −3, and −7 and PARP; experiment: Cleavage of caspases and PARP, Western blot; assay type: cell-based, human; settings: 1 or 10 µM, MDA-MB-453 and HCC1428, 48 h
Method in brief: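 MDA-MB-453 and HCC1428 cells were exposed to a concentration range of test compound for 48 h. Cells were lysed in RIPA with protease and phosphatase inhibitors for 30 min on ice. Lysates were run on SDS-PAGE and transferred to PVDF. Membranes were blocked in 5% milk in TBST, probed with primary antibodies for cleaved caspases and PARP overnight at 4 °C and with HRP secondary, then developed by ECL.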

[5] = tested on: MDA-MB-453, HCC1428 and MCF-7 cells; experiment: Apoptosis analysis by flow cytometry; assay type: cell-based, human; settings: 10 µM, 3-day treatment
Method in brief: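 MDA-MB-453, HCC1428 and MCF-7 cells were treated for 72 h with a concentration range of test compound, with AR antagonist comparators at 10 µM. For the time course, MDA-MB-453 and HCC1428 cells received 1 µM. Cells were washed in cold PBS, stained with an apoptosis detection kit and analysed by flow cytometry for percent live and apoptotic cells. Data are mean ± SEM, n=3.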

[6] = tested on: MDA-MB-453, HCC1428 and MCF-7 cells; experiment: Cell cycle analysis by flow cytometry; assay type: cell-based, human; settings: 10 µM, 72 h
Method in brief: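 MDA-MB-453, HCC1428 and MCF-7 cells were treated for 72 h with a concentration range of test compound (AR antagonist comparators at 10 µM), or with 1 µM over a time course. Cells were fixed in 70% ethanol overnight at 4 °C, stained with propidium iodide plus 0.2 mg/ml RNase A for 30 min at room temperature, and cell-cycle distribution was measured by flow cytometry. Data are mean ± SEM.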

[7] = tested on: AR+/ER−/PR− breast cancer; settings: cited from earlier work

For C[C@]1(O)CC[C@H]2[C@@H]3CCC4=CC(=O)CCC4=C3C=C[C@@]21C [R1881, metribolone], the “Effect on AR depletion induced by ARD-61” value (AR protein) was “effectively block”.

For CNC(=O)c1ccc(N2C(=S)N(c3ccc(C#N)c(C(F)(F)F)c3)C(=O)C2(C)C)cc1F [Enzalutamide], the “Animal weight loss or other signs of toxicity” value [1] is given as “No animal weight loss or other signs of toxicity”, the Progression-free survival (metastatic AR+, TNBCs) is given as “significant improvement” and the “Inhibition of cell growth” value [2] is given as “minimal activity”. The Antitumor activity [3] was “very similar with that of ARD-61 at 25 mg/kg”, the “Effect on cleavage of caspase-8, −9, −3, −7 and PARP” value [4] was “minimal effect” and the Apoptosis induction [5] was “minimal apoptosis”. For the same compound, the “Effect on cell cycle (G2/M arrest)” value [6] was “minimal effect”.

In the case of CC(O)(CS(=O)(=O)c1ccc(F)cc1)C(=O)Nc1ccc(C#N)c(C(F)(F)F)c1 (stereo not shown) [Bicalutamide], the “Clinical benefit ratio (CBR)” value [7] is given as 19% and the Toxicity [7] is given as “minimal toxicity”.
